Experiment [1] has as its target T1, Prothrombin (Homo sapiens, UniProt P00734).
The target in experiment [2] is T1, Prothrombin. The experiment in a line: Inhibitory activity against human thrombin was determined.
Experiment [3] in a line: Activated partial thromboplastin time (APTT) 2x control using human plasma. It counts as functional. Summed up:
(§1)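 Human plasma clotting; test compound added with a preincubation step before APTT measurement. The value is the compound concentration required to double the activated partial thromboplastin time. Lines with no significant effect were tested up to 100 µM.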

Experiment [4] in a line: Selectivity was determined.
Experiment [5] deals with Serine protease 1 (Homo sapiens) (UniProt P07477). The experiment in a line: Inhibitory activity against protease trypsin was determined.
The species entered for the next experiment is Homo sapiens. The experiment in a line: Activated partial thromboplastin time (APTT) 2x control using human plasma; NE=no significant effect at 100 uM. The experiment is classed as functional, cell-free. Summed up: as §1

The term IC50 denotes the concentration that inhibits the measured activity by half.

Serine protease 1 (Homo sapiens), sequence (P07477 whole entry): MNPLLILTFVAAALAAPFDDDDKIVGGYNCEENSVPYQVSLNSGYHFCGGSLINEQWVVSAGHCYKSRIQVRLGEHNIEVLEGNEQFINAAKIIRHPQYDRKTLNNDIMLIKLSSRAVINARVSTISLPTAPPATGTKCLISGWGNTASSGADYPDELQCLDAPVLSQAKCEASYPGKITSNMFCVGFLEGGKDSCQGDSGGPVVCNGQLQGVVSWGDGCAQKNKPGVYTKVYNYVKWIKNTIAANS

The molecule `N=C(N)CCCCC1C(=O)O[C@H]2Cc3ccccc3[C@H]12` (some centres undefined) registered a K obs / 1 at Prothrombin [1] of 4200 M⁻¹ s⁻¹. The midpoint of inhibition at Prothrombin [2], the IC50, lay at 77 nM. Also, in experiment [3], the APTT is 100 µM.
`N=C(N)CCCCC1C(=O)O[C@H]2Cc3ccc(-c4ccccc4)cc3[C@H]12` (some centres undefined) showed a K obs / 1 at Prothrombin [1] of 490000 M⁻¹ s⁻¹. In experiment [3], this molecule had an APTT of 60 µM.
The like results for `N=C(N)CCCCC1C(=O)O[C@H]2Cc3cc(-c4ccc(O)cc4)ccc3[C@H]12` (some centres undefined) were, in that order, 33000 M⁻¹ s⁻¹ and 27 µM.
Take `CCN(CC)C(=O)c1cccc(-c2ccc3c(c2)C[C@@H]2OC(=O)C(CCCCC(=N)N)[C@@H]32)c1` (some centres undefined): the K obs / 1 on Prothrombin [1] is 420000 M⁻¹ s⁻¹; in experiment [5] it was 220000 M⁻¹ s⁻¹. Also, the Selectivity in experiment [4] was determined as 1.9. The APTT in experiment [3] is 4 µM.
The molecule `NC(N)=NCCC[C@H](NC(=O)[C@@H]1CCCN1C(=O)[C@H](N)Cc1ccccc1)C(=O)CCl` displayed an APTT in experiment [3] of 1.8 µM.
For the molecule `N=C(N)CCCCC1C(=O)O[C@H]2Cc3cc(-c4ccccc4)ccc3[C@H]12` (some centres undefined), the K obs / 1 worked out at 48000 M⁻¹ s⁻¹ at Prothrombin [1] and 20000 M⁻¹ s⁻¹ in experiment [5]. Further, in experiment [4], the Selectivity was 2.4. The molecule further came in with an APTT in experiment [3] of 50 µM.
In the case of `N=C(N)CCCCC1C(=O)O[C@H]2Cc3ccc(-c4ccc(O)cc4)cc3[C@H]12` (some centres undefined), at Prothrombin [1], the K obs / 1 was determined as 270000 M⁻¹ s⁻¹. Half-maximal inhibition against Prothrombin [2] (IC50) required 9 nM. In experiment [3], this molecule displayed an APTT of 42 µM.
Consider `C/N=C(/N)CCCC[C@H]1C(=O)O[C@H]2Cc3ccc(-c4ccc(O)cc4)cc3[C@@H]21`, for which the APTT entry in the experiment filed under Homo sapiens is “No effect”.
For `COc1cccc(-c2ccc3c(c2)C[C@@H]2OC(=O)C(C)(CCCCC(=N)N)[C@@H]32)c1` (some centres undefined), the APTT entry in the experiment filed under Homo sapiens is “No effect”. The same molecule had a half-inhibitory concentration (IC50) against Prothrombin [2] of 1800 nM.
Turning to `COc1cccc(-c2ccc3c(c2)C[C@@H]2OC(=O)C(CCCCC(=N)N)[C@@H]32)c1` (some centres undefined), the K obs / 1 on Prothrombin [1] was 96000 M⁻¹ s⁻¹; in experiment [5], 36000 M⁻¹ s⁻¹. In experiment [4], the Selectivity turned out to be 2.7. The molecule further gave an APTT in experiment [3] of 25 µM.
On Prothrombin [2], `CNC(=N)CCCC[C@H]1C(=O)O[C@H]2Cc3ccc(-c4ccc(O)cc4)cc3[C@@H]21` had a half-inhibitory concentration (IC50) of 1600 nM.
Turning to `NC(N)=NCCC[C@H](NC(=O)[C@H]1CCCN1C(=O)[C@H](N)Cc1ccccc1)C(=O)CCl`, the K obs / 1 on Prothrombin [1] amounted to 1.6e+07 M⁻¹ s⁻¹.
On to `N=C(N)CCCCC1C(=O)O[C@H]2Cc3ccc(-c4cccc(-c5ccccc5)c4)cc3[C@H]12` (some centres undefined), for which the K obs / 1 at Prothrombin [1] is 3.8e+06 M⁻¹ s⁻¹; in experiment [5], 110000 M⁻¹ s⁻¹. The molecule also showed a Selectivity in experiment [4] of 35. The molecule also gave an APTT in experiment [3] of 85 µM.
Turning to `CCN(CC)C(=O)c1cccc(-c2ccc3c(c2)[C@@H]2C(CCCCC(=N)N)C(=O)O[C@H]2C3)c1` (some centres undefined), the results for the K obs / 1 (at Prothrombin [1]; in experiment [5]) were 1.1e+07 M⁻¹ s⁻¹ and 200000 M⁻¹ s⁻¹, respectively. Further, the Selectivity in experiment [4] is 55. In experiment [3], this molecule gave an APTT of 40 µM.
With `N=C(N)CCCCC1C(=O)O[C@H]2Cc3cc(-c4cccc(-c5ccccc5)c4)ccc3[C@H]12` (some centres undefined), the K obs / 1 at Prothrombin [1] stood at 160000 M⁻¹ s⁻¹. The APTT entry in the experiment filed under Homo sapiens is “No effect”.
`N=C(N)CCC[C@H]1C(=O)O[C@H]2Cc3ccccc3[C@@H]21` had an IC50 against Prothrombin [2] of 600 nM.

The record behind these values is ChEMBL document CHEMBL1131930, “Synthetic [5,5] trans-fused indane lactones as inhibitors of thrombin” (Bioorg Med Chem Lett, 1999).
